Data as given in paper PMC8341375 (RSC Chemical Biology, 2021).
Values belong to the molecule of their own block, whether it stands above or below them.

Assays:
aromatase (CYP19) [1] = target: T1, aromatase (CYP19) (Homo sapiens, UniProt P11511); test: CYP19/MFC aromatase inhibition assay; format: biochemical; conditions: for Fractional activity at saturation / Hill slope: dose-response fit, 7.5 nM P450, 25 μM MFC; for Hill slope: AR19 fixed to 1
T1 sequence (P11511 1-503): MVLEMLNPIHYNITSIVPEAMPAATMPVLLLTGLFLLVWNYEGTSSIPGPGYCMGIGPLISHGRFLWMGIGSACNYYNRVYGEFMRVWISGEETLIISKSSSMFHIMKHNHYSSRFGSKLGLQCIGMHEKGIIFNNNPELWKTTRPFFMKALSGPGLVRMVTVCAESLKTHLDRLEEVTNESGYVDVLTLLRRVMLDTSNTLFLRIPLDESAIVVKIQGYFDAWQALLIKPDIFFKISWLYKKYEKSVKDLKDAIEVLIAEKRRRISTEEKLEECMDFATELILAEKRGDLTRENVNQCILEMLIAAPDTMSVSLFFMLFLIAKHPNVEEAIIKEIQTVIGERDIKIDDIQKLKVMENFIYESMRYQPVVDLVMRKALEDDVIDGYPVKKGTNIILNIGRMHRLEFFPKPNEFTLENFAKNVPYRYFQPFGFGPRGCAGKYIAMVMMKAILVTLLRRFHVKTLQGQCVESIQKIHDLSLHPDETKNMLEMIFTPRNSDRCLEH

aromatase (CYP19) [2] = target: T1, aromatase (CYP19); conditions: noncompetitive AI; cited from earlier work
recombinant CYP19 = test: Soret shifts by absorption spectroscopy; format: binding; conditions: titration of up to 100 μM, 2 μM ASD
Summary of the method: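 Purified recombinant CYP19 (from codon-optimized CYP19A1 cDNA in pCW) at 2–3 μM in 100 mM potassium phosphate, pH 7.4. Test compound titrated (6–36 μM, then 100 μM) with ACN kept ≤3%, with or without 2 μM androstenedione. UV-Vis absorption scans after 10 min at 25 °C. Adducts were dithionite-reduced and exposed to CO in some runs.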

CYP19 = target: T2, CYP19 (Homo sapiens, UniProt P11511); test: AR11 and AR13 steady-state kinetics assay; format: biochemical; conditions: nonlinear regression, no inhibitor
T2 sequence (P11511 1-503): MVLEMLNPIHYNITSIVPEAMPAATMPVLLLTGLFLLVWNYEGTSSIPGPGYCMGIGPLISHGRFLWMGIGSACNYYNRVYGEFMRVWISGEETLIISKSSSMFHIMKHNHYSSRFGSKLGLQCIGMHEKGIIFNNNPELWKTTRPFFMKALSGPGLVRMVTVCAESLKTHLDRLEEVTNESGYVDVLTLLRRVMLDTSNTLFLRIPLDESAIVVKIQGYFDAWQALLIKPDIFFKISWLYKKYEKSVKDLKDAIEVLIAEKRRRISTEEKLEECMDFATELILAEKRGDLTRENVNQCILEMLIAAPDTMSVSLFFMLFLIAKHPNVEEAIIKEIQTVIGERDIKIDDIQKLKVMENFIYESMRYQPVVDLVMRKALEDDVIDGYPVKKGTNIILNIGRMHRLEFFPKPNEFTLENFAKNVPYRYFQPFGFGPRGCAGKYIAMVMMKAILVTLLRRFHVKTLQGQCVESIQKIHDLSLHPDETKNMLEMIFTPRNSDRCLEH

[3] = substrate: COc1ccc2c(C(F)(F)F)cc(=O)oc2c1; test: AR11 and AR13 steady-state kinetics assay; format: biochemical; conditions: other: nonlinear regression, no inhibitor; pH 7.4; 37.0 °C

Molecule: CC/C(=C(\c1ccc(O)cc1)c1ccc(OCCNC)cc1)c1ccccc1 [Endoxifen, endoxifen]
- Ki (aromatase (CYP19) [2]): 4 µM
- Soret peak shift from 395 nm in the CYP19 ASD-bound state (recombinant CYP19): did not induce a Soret peak shift
- IC50 (aromatase (CYP19) [1]; IC50, 7.5 nM P450, 25 μM MFC, 4-parameter logistic model (AR19: 3-parameter, Hill 1), ± SEM): 30.9 ± 3.1 µM
- Fractional activity at saturation (aromatase (CYP19) [1]): 0.02 ± 0.02
- Hill slope (aromatase (CYP19) [1]): 2.27 ± 0.41
- Hill slope (aromatase (CYP19) [1]; listed as endoxifen): 2

B1: CYP19 (Homo sapiens) (protein)
chain: MVLEMLNPIHYNITSIVPEAMPAATMPVLLLTGLFLLVWNYEGTSSIPGPGYCMGIGPLISHGRFLWMGIGSACNYYNRVYGEFMRVWISGEETLIISKSSSMFHIMKHNHYSSRFGSKLGLQCIGMHEKGIIFNNNPELWKTTRPFFMKALSGPGLVRMVTVCAESLKTHLDRLEEVTNESGYVDVLTLLRRVMLDTSNTLFLRIPLDESAIVVKIQGYFDAWQALLIKPDIFFKISWLYKKYEKSVKDLKDAIEVLIAEKRRRISTEEKLEECMDFATELILAEKRGDLTRENVNQCILEMLIAAPDTMSVSLFFMLFLIAKHPNVEEAIIKEIQTVIGERDIKIDDIQKLKVMENFIYESMRYQPVVDLVMRKALEDDVIDGYPVKKGTNIILNIGRMHRLEFFPKPNEFTLENFAKNVPYRYFQPFGFGPRGCAGKYIAMVMMKAILVTLLRRFHVKTLQGQCVESIQKIHDLSLHPDETKNMLEMIFTPRNSDRCLEH
- Km [3]: 28.48 µM

The remaining lines, values ahead:

- Fractional activity at saturation (aromatase (CYP19) [1]): 0.03 ± 0.01
- Hill slope (aromatase (CYP19) [1]): 1.12 ± 0.07
Molecule: CC(=O)N1CCN(c2ccc(OCC3COC(Cn4ccnc4)(c4ccc(Cl)cc4Cl)O3)cc2)CC1 (stereo not shown) [Ketoconazole, ketoconazole]

- substrate Vmax (CYP19): 0.731 pmol HFC min^−1 pmol^−1 P450
Molecule: COc1ccc2c(C(F)(F)F)cc(=O)oc2c1 [MFC, 7-methoxy-4-(trifluoromethyl)coumarin]
